According to ChEMBL document CHEMBL4513216, “Probing the Open Global Health Chemical Diversity Library for Multistage-Active Starting Points for Next-Generation Antimalarials” (ACS Infect Dis, 2020):

Experiment: Toxicity liver stage against HepG2, at 10uM
Format: cell-based
Parameters: test concentration 10 uM, cell line HepG2-A16-CD81EGFP
Settings: human, HepG2-A16-CD81EGFP cells; read-out: INHIBITION
Outline: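 Uninfected HepG2-A16-CD81EGFP cells, 3 × 10^3 per well, 1536-well, plated on prespotted compound at 10 μM final, parasite-free screening media added to match infected plates; puromycin 10 μM positive, DMSO 0.5% negative; run in parallel with 48 h PbLuc assay at 37 °C, 5% CO2; viability by CellTiter-Glo luminescence, normalized to controls.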

| SMILES | cytotoxicity at 10 µM [%] |
| --- | --- |
| CN(Cc1cnccn1)S(=O)(=O)c1ccc(C(F)(F)F)nc1 | -9.77 |
| CCc1ccc(CN(C)C(=O)c2ccc(CSc3nnc[nH]3)o2)nc1 | -2.19 |
| O=C(c1ccco1)N1C[C@H]2CCCN(Cc3ccc(F)cc3)[C@H]2C1 | 0.255 |
| CN(C)c1ccc(C(=O)Nc2ccn(CCc3ccncc3)n2)cc1 | -4.59 |
| CC(C)CCC(=O)NCCc1ccn(-c2ccccc2)n1 | -14.6 |
| Cc1cc(NC(=O)NCc2cccnc2OC(C)C)n(C)n1 | 3.2 |
| CCn1cncc1C1CC(=O)Nc2c1c(C)nn2C (configuration not stated) | -0.557 |
| O=C(NCCN1CCCC(CO)C1)c1ccc2scnc2c1 (configuration not stated) | 8.61 |
| Cc1cc(C)nc(C2CCCN2C(=O)c2coc(C)n2)n1 (configuration not stated) | 6.93 |
| Cc1nc(NCc2noc(C3CCCO3)n2)c2sccc2n1 (configuration not stated) | 50.2 |
| c1cncc(OC[C@@H]2CC[C@H]3[C@H](CCN3Cc3cccs3)O2)c1 | 6.23 |
| CC(=O)NCC(=O)N1Cc2nccn2CC(CN(C)C(C)C)C1 (configuration not stated) | -75.7 |
| CCCOc1ccc(C(=O)N2C[C@@H](CN3CCCC3)[C@@H](CO)C2)cc1Cl | -5.84 |
| CCCc1nnsc1C(=O)N1CCCC1(C)C(=O)N1CCOCC1 (configuration not stated) | 12 |
| Cc1ccc(S(=O)(=O)NC(=O)COc2ccc(CC#N)cc2)s1 | 2.52 |
| CC(C)NC(=O)CNC(=O)OC(C)(C)C | 9.39 |
| Cc1ccc(OCc2occc2C(=O)N2CCCCC(N)C2)cc1 (configuration not stated) | -8.84 |
| Cc1c(Br)c(C(=O)NC(C)c2ccccc2)nn1C (configuration not stated) | -4.34 |
| CNC(=O)[C@@H]1C[C@@H](n2cc(-c3ccc(CN4CC=CC4)cc3)nn2)CN1 | 3.76 |
| COc1cccc(C(=O)N2C[C@@H]3CC[C@H]2CN(Cc2cscn2)C3)c1 | 1.5 |
| Cc1cc(S(C)(=O)=O)c(C)c(S(=O)(=O)N2CCCCCC2)c1 | 14.1 |
| CCOc1cc(N2CCN(C(=O)c3ccc(OC)cc3)CC2)nc(C)n1 | -10.2 |
| CN(Cc1cnn(C)c1)C(CO)c1cccc(Br)c1 (configuration not stated) | -2.86 |

| SMILES | cytotoxicity at 10 µM [%] |
| --- | --- |
| Cc1ccc(CNC(=O)CN2CCOC(Cn3cncn3)C2)s1 (configuration not stated) | -8.45 |
| CSC1(CNC(=O)N(C)Cc2ccc(Cl)s2)CCOCC1 | 8.08 |
| CC(C)(C)OC(=O)N1CCN(c2ccc(F)cc2)CC1C(=O)O (configuration not stated) | -1.73 |
| Cc1ccc(-c2ccccc2CC2CNCCNC2=O)c(C)c1 (configuration not stated) | -1.18 |
| Cc1ccc(CC2CCCN2CC(=O)NCc2ccccn2)cc1 (configuration not stated) | 6.46 |
| Cc1noc(C)c1C(=O)N1CCCC(c2nccn2Cc2cscn2)C1 (configuration not stated) | 2.11 |
| COc1ccc(OC)c(NC(=O)c2c(C)cn(C)c2CC(=O)O)c1 | -1.52 |
| Cc1ccc(OCc2occc2C(=O)O)cc1 | -3.76 |
| CCOc1cc(/C=C/c2ncc(C(=O)O)s2)ccc1O | 0.241 |
| OCC1CCCN1c1cc(N2CCC(OC3CCCC3)CC2)ncn1 (configuration not stated) | -2.43 |
| O=C(NC1CC1)C1CCCN1c1ncnc2ccsc12 (configuration not stated) | -5.2 |
| O=C(NCCOc1cccc(Cl)c1Cl)N1CCC2(CC1)OCCO2 | -3.36 |
| CN(C)CCn1ccnc1C1CCN(C(=O)CCC(F)(F)F)CC1 | -0.734 |
| c1cnn(CCNCc2cnc(N3CCCC3)nc2)c1 | -9.46 |
| O=C(NCCC(O)c1ccoc1)Nc1cccs1 (configuration not stated) | -2.55 |
| Cc1ncc(CNC(C)(C)CO)c2cc(C(=O)c3ccc(Br)cc3)oc12 | 12.7 |
| CNS(=O)(=O)c1ccc(CNC(=O)c2c(C)oc(C)c2C)cc1 | -17.1 |
| O=C(c1cc(C2CC2)on1)N1CCC(Oc2ncccc2Cl)CC1 | 5.37 |
| CCOc1ccc(N(C)Cc2nnc(C)o2)cc1 | 9.46 |
| Cc1cnn(CC2CCCN2c2ccc(C#N)cn2)c1 (configuration not stated) | 14 |
| CCN(C)C1COC2(CCN(C(=O)c3ccc(Cl)cc3)CC2)C1 (configuration not stated) | -2.57 |
| CC(C)CN1CC[C@@H]2[C@@H]1CCN2C(=O)N(C)C | -0.88 |
| CC(=O)N(C)C1CCN(C(=O)c2cccc3c2ccn3C)CC1 | 1.56 |

| SMILES | cytotoxicity at 10 µM [%] |
| --- | --- |
| CC(C)CN(C(=O)Nc1cccnc1)C1CC1 | -11.3 |
| CC(=O)NCC1CCC2(CCN(c3ncnc4oc(C)nc34)CC2)O1 (configuration not stated) | 1.32 |
| COc1c(C2CCCN2C(=O)c2csc(C3CC3)n2)c(C)nn1C (configuration not stated) | 4.53 |
| Cc1ccccc1N1CC(C)N(C(=O)CCn2cccn2)CC1=O (configuration not stated) | 10.1 |
| CC(C)C[C@H](NC(=O)Cc1csc(-c2cccc(Cl)c2)n1)C(=O)O | 3.51 |
| CCc1ccc(CN(C)c2ccc(-c3nc(COC)no3)cn2)nc1 | -2.68 |
| CCc1onc(C)c1C(=O)N1CCC(c2cc3ncccc3cn2)CC1 | 1.68 |
| CS(=O)(=O)N1CCCC1c1cccc(Nc2nccs2)n1 (configuration not stated) | -33.4 |
| NC(=O)c1ccc(OCCCN2C[C@H](C3CC3)[C@@H](N)C2)cc1 | -0.517 |
| CC(C)(C)c1cnc(CN2CCCC2Cn2cccn2)o1 (configuration not stated) | -9.6 |
| N#Cc1ccnc(SCC2CN=C(N3CCOCC3)S2)c1 (configuration not stated) | -22.9 |
| NC(=O)N1CC[C@H](O)[C@@H]1Cc1ccccc1 | 3.32 |
| CC(C)c1nc(CN(C)Cc2cnc(N3CCOCC3)nc2)no1 | 10.1 |
| CC[C@H](C)Nc1ncc(-c2ccn(C3CCN(C(C)=O)CC3)n2)cn1 | -9.22 |
| Cn1c(C2CC2)nc2c1CCN(Cc1nc3ccccc3s1)C2 | -4.69 |
| O=C(CCc1cccc(F)c1F)N1CCCC(n2cncn2)C1 (configuration not stated) | -20.2 |
| COc1cc(S(=O)(=O)Nc2cn[nH]c2)ccc1Br | -1.47 |
| c1nc(NCC2(N3CCOCC3)CCSC2)c2sccc2n1 (configuration not stated) | 59.7 |
| Cc1ccc(OCCNC(=O)C2CCOCC2)c(C)c1 | 16.4 |
| CC(C)N1CCC2(CCCN(Cc3ccc(F)cc3)C2=O)C1 (configuration not stated) | -28.7 |
| CCOc1ccccc1CNS(=O)(=O)c1ccc2c(c1)CCCC(=O)N2 | 7.89 |
| Cc1nc(CN2CCCC(Cn3cc(CCO)nn3)C2)c2ccccn12 (configuration not stated) | 3.28 |
| COc1ccc(S(=O)(=O)C(F)(F)F)cc1NC(=O)CSCC#N | -2.72 |

| SMILES | cytotoxicity at 10 µM [%] |
| --- | --- |
| N#Cc1ccc(SCCC(=O)N(Cc2cccnc2)C2CC2)cc1 | 12.3 |
| Cc1ccc(OCCN(C)C(=O)NC(C)c2nncn2C)cc1 (configuration not stated) | -9.77 |
| CC(C)Cc1cc(NC(=O)c2ccc(=O)[nH]n2)n(C)n1 | -10.1 |
| CC(C)C(=O)N1C[C@H]2CCCN[C@H]2C1 | 1.55 |
| CS(=O)(=O)N1CCCCCC1C1CCN(c2ncccc2C#N)CC1 (configuration not stated) | -3.2 |
| CN(C)C(=O)Cn1c(C2CC2)c(CN2CCSCC2)c2cccnc21 | 4.06 |
| Cc1nc(N(C)C)nc(C)c1NC(=O)c1ccco1 | 1.14 |
| N#Cc1ccc(F)c(CNC(=O)NC(CO)Cc2ccccc2)c1 (configuration not stated) | 1.98 |
| CC(C)C(O)C(C)(C)CNC(=O)NCc1ccc(-n2cncn2)cc1 (configuration not stated) | -8.14 |
| COCCC(C)NC(=O)N1CCSC(C)(C)C1 (configuration not stated) | -3.94 |
| Cc1cnn(CC(=O)NCC2CCN(c3cc(Cl)ccc3C)C2)c1 (configuration not stated) | -3.92 |
| NC(=O)CCSc1ccccc1NCc1ccc(Cl)s1 | 7.74 |
| Cn1cccc1C(=O)N1C[C@H]2CN(Cc3cccc(F)c3)C[C@H]2C1 | -1.1 |
| CCCc1cc(C(=O)N(Cc2cccnc2)C2CCCCC2)[nH]n1 | -11.2 |
| Cc1cc(CN(C)C(=O)C2CCCN(C(=O)c3cccs3)C2)no1 (configuration not stated) | -17 |
| CS(=O)(=O)c1ccc(NC(=O)CSc2ccc3c(c2)CCC3)cc1 | 5.73 |
| COCCc1noc(CN(C)c2nccc(C)n2)n1 | 9.34 |
| CCc1c(C(=O)O)nnn1-c1ccc(C)cc1C | -5.11 |
| O=C1COC2(COCCN(Cc3cccnc3)C2)CN1c1ccccc1 (configuration not stated) | 9.72 |
| CC(Nc1cccc(CN2CCOC2=O)c1)C(=O)Nc1cccc(F)c1 (configuration not stated) | -9.16 |
| COCCN1C(=O)[C@@H]2CC[C@H]1CN(Cc1nnc(C3CC3)o1)C2 | 11.6 |
| Cc1ccc2nc3n(c2c1)[C@@H](CNC(=O)c1ccncc1)COC3 | -3.61 |
| O=C([C@H]1CN(Cc2cccnc2)C[C@H]2OCC[C@@H]12)N1CCCO1 | 8.98 |

| SMILES | cytotoxicity at 10 µM [%] |
| --- | --- |
| COCCNC(=O)c1ccc2ccc(N3CCN(CC4CC4)CC3)n2c1 | 6.59 |
| Cc1n[nH]c(C)c1CCc1ccc(S(C)(=O)=O)cc1 | 6.29 |
| Cc1cc(C(=O)NC2CCC3(CCC(=O)N3C)CC2)no1 (configuration not stated) | -0.361 |
| CC(C)=CCN1C[C@@H]2CC[C@H]1CN(S(=O)(=O)c1cccnc1)C2 | 3.26 |
| Cc1cccc(C)c1OCC(=O)NC(C)c1nnc2n1CCC2 (configuration not stated) | -3.09 |
| COc1cccc2ccn(CCC(=O)N3CCCC(C(=O)O)C3)c12 (configuration not stated) | -9.42 |
| Cc1ccsc1-c1nccn1CCS(=O)(=O)N1CCCC1 | -3.67 |
| CSCCC(C)(O)CNC(=O)Nc1ccccc1C (configuration not stated) | -1.44 |
| CN(CCCc1cnn(C)c1)Cc1cc2n(n1)CCCN(C)C2 | -0.857 |
| Cc1oncc1C(=O)NCc1ccnc(OCC(F)(F)F)c1 | -3.39 |
| CCOC(=O)N1CCN(c2nc(NCCCO)c3ccccc3n2)CC1 | -9.21 |
| CCOC(=O)CCNC(=O)N1CCN(c2nc3ccccc3n2C)CC1 | 4.88 |
| c1cnc(N2CCCn3c(nnc3Cn3cccn3)C2)nc1 | -1.58 |
| COCC1CN(Cc2ccc(C)o2)Cc2nnn(CC3CC3)c21 (configuration not stated) | -9.96 |
| Cn1cnc2c1CCN(Cc1cccc(C(=O)N3CCCCC3)c1)C2 | -2.75 |
| CC(=O)N(CCc1nc(-c2cc(C(N)=O)co2)cs1)C(C)C | -4.91 |
| COc1ccccc1OCC(=O)Nc1ncccc1C | 0.464 |
| Fc1cccc(-c2nc(CN3CCn4c(nnc4C4CC4)C3)co2)c1 | 4.4 |
| CSC1(CNC(=O)NC(C)c2ccc(F)cc2)CCOCC1 (configuration not stated) | 6.88 |
| CCCc1cnc(C)nc1NC(C)Cc1cnccn1 (configuration not stated) | -7.96 |
